Experimental data from ChEMBL document CHEMBL1143520, “Bicyclic amidine inhibitors of nitric oxide synthase: discovery of perhydro-iminopyrindine and perhydro-iminoquinoline as potent, orally active inhibitors of inducible nitric oxide synthase” (Bioorg Med Chem Lett, 2005).

Key:
[1] = target: Nitric oxide synthase, inducible (Homo sapiens, UniProt P35228); experiment: Inhibitory activity against human Inducible nitric oxide synthase (iNOS)
[2] = target: T1, Nitric oxide synthase 3 (Homo sapiens, UniProt P29474); experiment: Inhibitory activity against human Endothelial nitric oxide synthase (eNOS)
T1 sequence (P29474 whole entry): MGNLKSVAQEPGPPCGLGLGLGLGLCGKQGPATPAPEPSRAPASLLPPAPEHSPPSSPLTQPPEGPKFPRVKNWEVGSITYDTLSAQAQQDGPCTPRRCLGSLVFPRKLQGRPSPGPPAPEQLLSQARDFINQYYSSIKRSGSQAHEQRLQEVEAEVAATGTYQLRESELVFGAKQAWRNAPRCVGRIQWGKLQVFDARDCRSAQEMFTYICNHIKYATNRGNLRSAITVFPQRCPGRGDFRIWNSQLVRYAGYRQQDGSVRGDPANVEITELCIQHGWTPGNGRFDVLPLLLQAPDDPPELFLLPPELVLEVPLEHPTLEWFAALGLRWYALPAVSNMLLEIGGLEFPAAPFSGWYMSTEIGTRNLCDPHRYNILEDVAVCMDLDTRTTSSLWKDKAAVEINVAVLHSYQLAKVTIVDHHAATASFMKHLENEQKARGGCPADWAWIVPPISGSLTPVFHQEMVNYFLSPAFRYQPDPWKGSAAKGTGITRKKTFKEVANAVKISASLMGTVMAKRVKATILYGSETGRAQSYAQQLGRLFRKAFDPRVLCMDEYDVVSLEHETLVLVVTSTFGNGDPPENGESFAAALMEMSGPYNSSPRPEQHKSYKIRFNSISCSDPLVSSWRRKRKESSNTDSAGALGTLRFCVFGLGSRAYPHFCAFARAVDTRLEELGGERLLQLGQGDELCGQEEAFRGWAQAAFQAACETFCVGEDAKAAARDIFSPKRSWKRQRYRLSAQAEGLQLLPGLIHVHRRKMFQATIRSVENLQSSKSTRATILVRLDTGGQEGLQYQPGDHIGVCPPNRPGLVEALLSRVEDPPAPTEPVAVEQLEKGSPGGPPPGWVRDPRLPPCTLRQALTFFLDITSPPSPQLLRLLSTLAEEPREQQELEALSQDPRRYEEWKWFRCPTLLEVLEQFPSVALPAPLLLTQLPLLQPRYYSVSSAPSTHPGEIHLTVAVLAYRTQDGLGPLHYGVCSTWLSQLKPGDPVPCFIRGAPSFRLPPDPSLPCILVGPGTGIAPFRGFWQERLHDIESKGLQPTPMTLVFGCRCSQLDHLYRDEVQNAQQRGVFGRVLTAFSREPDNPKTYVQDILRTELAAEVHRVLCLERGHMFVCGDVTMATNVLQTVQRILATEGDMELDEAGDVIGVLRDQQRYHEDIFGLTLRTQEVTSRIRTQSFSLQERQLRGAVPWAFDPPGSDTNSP

[3] = target: Nitric oxide synthase 1 (Homo sapiens, UniProt P29475); experiment: Inhibitory activity against human Neuronal nitric oxide synthase (nNOS)
[4] = target: Nitric oxide synthase (inducible and endothelial) (Homo sapiens) (UniProt P35228+P29474); experiment: Selectivity measured as the ratio of eNOS IC50/iNOS IC50; format: protein assay
[5] = test system: Rattus norvegicus; experiment: Percentage inhibition of plasma nitrite/nitrate after peroral administration of 10 mg/kg of compound to rats 2 hr prior to LPS treating; format: functional; details: route oral
In short: (§1)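 Rats given 10 mg/kg po at set times before LPS challenge. Plasma nitrate/nitrite measured 5 h after LPS: nitrate reduced to nitrite by nitrate reductase, then fluorometric nitrite read-out. Reported as % inhibition of plasma NOx.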

[6] = test system: Rattus norvegicus; experiment: Percentage inhibition of plasma nitrite/nitrate after peroral administration of 10 mg/kg of compound to rats 16 hr prior to LPS treating; format: functional; details: route oral; in short: as §1
[7] = test system: Rattus norvegicus; experiment: Percentage inhibition of plasma nitrite/nitrate after peroral administration of 10 mg/kg of compound to rats 4 hr prior to LPS treating; format: functional; details: route oral; in short: as §1
[8] = test system: Rattus norvegicus; experiment: Effective dose causing 50% reduction in plasma nitrite relative to control animals after intravenous administration in LPS treated rats; format: functional
In short: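 Rat endotoxin model: LPS challenge, then iv dosing 2 h after LPS. Plasma collected 5 h after LPS. Nitrate converted to nitrite with nitrate reductase, then total nitrite/nitrate measured fluorometrically.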

[9] = test system: Rattus norvegicus; experiment: Percentage inhibition of plasma nitrite/nitrate after peroral administration of 10 mg/kg of compound to rats 1 hr prior to LPS treating; format: functional; details: route oral; in short: as §1

Nitric oxide synthase, inducible, sequence (P35228 whole entry): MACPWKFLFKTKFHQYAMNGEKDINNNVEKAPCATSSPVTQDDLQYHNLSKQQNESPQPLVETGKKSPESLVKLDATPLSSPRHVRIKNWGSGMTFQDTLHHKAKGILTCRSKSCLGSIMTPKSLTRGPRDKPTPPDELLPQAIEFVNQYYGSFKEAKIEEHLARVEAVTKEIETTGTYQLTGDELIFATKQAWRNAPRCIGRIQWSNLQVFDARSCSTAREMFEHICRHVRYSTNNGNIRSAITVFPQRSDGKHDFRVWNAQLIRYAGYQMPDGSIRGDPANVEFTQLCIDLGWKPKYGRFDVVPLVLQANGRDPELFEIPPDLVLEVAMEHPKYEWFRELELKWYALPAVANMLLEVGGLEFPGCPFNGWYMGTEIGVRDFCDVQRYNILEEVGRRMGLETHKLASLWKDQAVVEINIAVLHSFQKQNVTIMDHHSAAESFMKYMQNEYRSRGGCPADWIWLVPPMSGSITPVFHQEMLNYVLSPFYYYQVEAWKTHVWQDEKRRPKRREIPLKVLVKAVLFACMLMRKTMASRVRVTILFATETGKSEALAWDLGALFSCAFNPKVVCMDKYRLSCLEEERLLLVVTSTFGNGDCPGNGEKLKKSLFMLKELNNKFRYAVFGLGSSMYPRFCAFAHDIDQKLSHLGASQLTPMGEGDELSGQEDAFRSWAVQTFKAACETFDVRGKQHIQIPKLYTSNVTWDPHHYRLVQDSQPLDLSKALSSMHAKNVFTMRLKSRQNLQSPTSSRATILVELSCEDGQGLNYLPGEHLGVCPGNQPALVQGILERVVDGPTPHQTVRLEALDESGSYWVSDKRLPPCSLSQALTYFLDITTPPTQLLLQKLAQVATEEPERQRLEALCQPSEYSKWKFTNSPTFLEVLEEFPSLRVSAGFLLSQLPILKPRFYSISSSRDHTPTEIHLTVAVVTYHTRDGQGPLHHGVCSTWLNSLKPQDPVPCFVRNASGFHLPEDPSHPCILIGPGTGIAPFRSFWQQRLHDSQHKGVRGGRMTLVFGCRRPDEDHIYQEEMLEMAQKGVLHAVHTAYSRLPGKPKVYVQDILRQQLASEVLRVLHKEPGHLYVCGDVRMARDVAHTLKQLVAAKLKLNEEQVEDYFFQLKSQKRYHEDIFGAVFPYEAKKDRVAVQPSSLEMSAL
Nitric oxide synthase 1, sequence (P29475 whole entry): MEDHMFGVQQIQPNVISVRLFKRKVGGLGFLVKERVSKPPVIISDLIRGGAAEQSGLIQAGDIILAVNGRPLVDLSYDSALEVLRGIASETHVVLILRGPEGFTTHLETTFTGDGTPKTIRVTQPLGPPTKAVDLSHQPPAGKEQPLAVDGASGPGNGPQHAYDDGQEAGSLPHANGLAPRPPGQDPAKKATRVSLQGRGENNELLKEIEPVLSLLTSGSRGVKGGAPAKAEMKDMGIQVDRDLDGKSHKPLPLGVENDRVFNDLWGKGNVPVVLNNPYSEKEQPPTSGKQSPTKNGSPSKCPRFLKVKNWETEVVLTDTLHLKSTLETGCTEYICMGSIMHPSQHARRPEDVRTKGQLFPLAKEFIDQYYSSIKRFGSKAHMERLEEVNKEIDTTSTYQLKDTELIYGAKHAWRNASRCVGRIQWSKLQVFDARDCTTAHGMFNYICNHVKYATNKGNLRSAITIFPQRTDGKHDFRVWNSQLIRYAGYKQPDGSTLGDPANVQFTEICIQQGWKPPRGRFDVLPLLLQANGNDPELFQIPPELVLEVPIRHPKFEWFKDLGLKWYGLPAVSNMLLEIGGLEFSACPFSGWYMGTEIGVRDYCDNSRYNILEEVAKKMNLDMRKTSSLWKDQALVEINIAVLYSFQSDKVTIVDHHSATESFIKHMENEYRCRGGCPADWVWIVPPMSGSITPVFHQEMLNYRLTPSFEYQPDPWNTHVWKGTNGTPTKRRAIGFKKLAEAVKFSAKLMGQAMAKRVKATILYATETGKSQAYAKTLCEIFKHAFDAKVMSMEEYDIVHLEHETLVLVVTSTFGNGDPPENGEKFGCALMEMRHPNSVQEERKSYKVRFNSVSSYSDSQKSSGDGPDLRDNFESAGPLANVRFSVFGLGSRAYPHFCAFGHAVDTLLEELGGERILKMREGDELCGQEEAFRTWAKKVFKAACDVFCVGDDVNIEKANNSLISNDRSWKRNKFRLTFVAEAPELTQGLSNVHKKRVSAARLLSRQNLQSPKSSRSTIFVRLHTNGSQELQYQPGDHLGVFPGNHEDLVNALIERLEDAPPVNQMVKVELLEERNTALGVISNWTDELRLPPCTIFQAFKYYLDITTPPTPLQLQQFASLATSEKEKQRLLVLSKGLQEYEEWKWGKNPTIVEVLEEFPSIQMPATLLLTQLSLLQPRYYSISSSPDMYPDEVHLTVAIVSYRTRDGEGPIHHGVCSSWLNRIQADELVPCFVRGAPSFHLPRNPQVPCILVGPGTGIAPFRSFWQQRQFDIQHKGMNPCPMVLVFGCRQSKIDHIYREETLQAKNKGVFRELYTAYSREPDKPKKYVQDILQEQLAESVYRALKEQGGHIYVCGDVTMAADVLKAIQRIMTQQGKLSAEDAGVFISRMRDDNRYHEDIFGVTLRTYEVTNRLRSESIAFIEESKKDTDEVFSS

Row | SMILES | IC50 [1] | IC50 [2] | IC50 [3] | Selectivity [4] | inhibition in vivo at 10 mg/kg [5] | inhibition in vivo at 10 mg/kg [6] | inhibition in vivo at 10 mg/kg [7] | ED50 [8] | inhibition in vivo at 10 mg/kg [9]
1 | C[C@H]1CC(N)=N[C@H]2CCC[C@H]21 | 133 nM | 870 nM | 36 nM | 6.5 | – | – | – | – | –
2 | C[C@@H]1CC(N)=N[C@@H]2CCC[C@H]12 (stereo in doubt; 10) [listing 1 of 2 here] | – | – | – | 31 | – | – | – | – | –
3 | C[C@@H]1CC(N)=N[C@H]2CCCC[C@@H]12 | 38 nM | 2000 nM | 190 nM | 52 | – | – | – | – | –
4 | C[C@@H]1CC(N)=N[C@@H]2CCC[C@H]12 (stereo in doubt; 10) [listing 2 of 2 here] | 15 nM | 470 nM | 31 nM | – | – | – | – | – | –
5 | C[C@@H]1CC(N)=N[C@@H]2CCC[C@H]12 (stereo in doubt; 10a) [listing 1 of 2 here] | 9 nM | 360 nM | 21 nM | – | 80% | 39% | 52% | 0.25 mg/kg | 95%
6 | NC1=Nc2ccccc2CC1 | 14000 nM | 85000 nM | 4900 nM | 6.1 | – | – | – | – | –
7 | C[C@@H]1CC(N)=N[C@@H]2CCCC[C@H]12 | 22 nM | 830 nM | 53 nM | 37 | 69% | 42% | 74% | 0.19 mg/kg | 57%
8 | C[C@@H]1CC(N)=N[C@@H]2CCCCC[C@H]12 | 860 nM | 4500 nM | 1300 nM | 5.2 | – | – | – | – | –
9 | C[C@@H]1CC(N)=N[C@@H]2CCC[C@H]12 (stereo in doubt; 10a) [listing 2 of 2 here] | – | – | – | 40 | – | – | – | – | –
10 | CC1CCN=C(N)C1 (configuration not stated) | 37 nM | – | – | – | – | – | – | 0.5 mg/kg | –
11 | N=C1CCCCN1 | 300 nM | 630 nM | – | – | – | – | – | – | –
12 | NC1=N[C@H]2CCCC[C@H]2CC1 | 186 nM | 12500 nM | 246 nM | 67 | – | – | – | – | –
13 | C[C@H]1CC(N)=N[C@H]2CCCC[C@H]21 | > 5000 nM | > 5000 nM | 610 nM | – | – | – | – | – | –
14 | NC1=N[C@H]2CCCC[C@@H]2CC1 | 528 nM | 5500 nM | 530 nM | – | – | – | – | – | –
